Active and inactive are the calls of the source. The rule behind the calls is not given here.
What was measured:
PC-12 [1] = experiment: Neuroprotective activity against 6-OHDA-induced cell damage in rat PC12 cells assessed as cell viability at 20 uM after 24 hrs by MTT assay (reference value: 45.23 +/- 4.37 %); assay type: functional; conditions: read-out: Activity
PC-12 [2] = experiment: Protection against 6-OHDA-induced oxidative damage in rat PC12 cells assessed as intracellular ROS level by measuring mean fluorescence intensity at 5 uM pretreated with compound followed by 6-OHDA stimulation by DCFH-DA staining based flow cytometry (reference value: 26327.34); assay type: functional
PC-12 [3] = experiment: Protection against H2O2-induced mitochondrial dysfunction in rat PC12 cells assessed as change in mitochondrial membrane potential at 5 uM pretreated with compound followed by H2O2 addition by JC-1 staining based flow cytometry (reference value: 78.7 %); assay type: functional
Procedure, shortened: (§1)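 Mitochondrial membrane potential in PC12 cells pretreated with compound (5, 10, 20 μM), then exposed to H₂O₂ (200 μM) or 6-OHDA (150 μM). JC-1 staining, red-to-green fluorescence shift read by flow cytometry. Mean ± SD, n = 3.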

PC-12 [4] = experiment: Protection against H2O2-induced mitochondrial dysfunction in rat PC12 cells assessed as change in mitochondrial membrane potential loss at 10 uM pretreated with compound followed by H2O2 addition by JC-1 staining based flow cytometry (reference value: 21.3 %); assay type: functional; procedure, shortened: as §1
PC-12 [5] = experiment: Protection against 6-OHDA-induced mitochondrial dysfunction in rat PC12 cells assessed as change in mitochondrial membrane potential at 20 uM pretreated with compound followed by 6-OHDA addition by JC-1 staining based flow cytometry (reference value: 73.2 %); assay type: functional; procedure, shortened: as §1
PC-12 [6] = experiment: Protection against 6-OHDA-induced mitochondrial dysfunction in rat PC12 cells assessed as change in mitochondrial membrane potential loss at 5 uM pretreated with compound followed by 6-OHDA addition by JC-1 staining based flow cytometry (reference value: 26.8 %); assay type: functional; procedure, shortened: as §1
PC-12 [7] = experiment: Protection against H2O2-induced apoptosis in rat PC12 cells assessed as late apoptotic cells at 10 uM incubated for 24 hrs by annexin V FITC/propidium iodide staining based flow cytometry (reference value: 16.2 %); assay type: functional
PC-12 [8] = experiment: Protection against 6-OHDA-induced apoptosis in rat PC12 cells assessed as early apoptotic cells at 5 uM incubated for 24 hrs by annexin V FITC/propidium iodide staining based flow cytometry (reference value: 19.2 %); assay type: functional
PC-12 [9] = experiment: Protection against 6-OHDA-induced apoptosis in rat PC12 cells assessed as early apoptotic cells at 20 uM incubated for 24 hrs by annexin V FITC/propidium iodide staining based flow cytometry (reference value: 19.2 %); assay type: functional
PC-12 [10] = experiment: Protection against 6-OHDA-induced apoptosis in rat PC12 cells assessed as necrotic cells at 20 uM incubated for 24 hrs by annexin V FITC/propidium iodide staining based flow cytometry (reference value: 1.1 %); assay type: functional
PC-12 [11] = experiment: (§2) Prevention of H2O2-induced calcium overload in rat PC12 cells assessed as reduction in intracellular free calcium by measuring mean fluorescence intensity at 20 uM pretreated with compound followed by H2O2 addition by Fluo-3AM based fluorescence assay (reference value: 17791.36%); assay type: functional; conditions: time 24 hrs
PC-12 [12] = experiment: as §2, with “6-OHDA-induced” for “H2O2-induced”, “5” for “20”, “6-OHDA” for “H2O2”, “addition measured after 24 hrs” for “addition”, “6708.18%)” for “17791.36%)”; assay type: functional
PC-12 [13] = experiment: as §2, with “6-OHDA-induced” for “H2O2-induced”, “6-OHDA” for “H2O2”, “addition measured after 24 hrs” for “addition”, “6708.18%)” for “17791.36%)”; assay type: functional
[14] = biological target: T1, Nuclear factor erythroid 2-related factor 2 (Rattus norvegicus) (UniProt O54968); experiment: Activation of Nrf2 in rat PC12 cells assessed as increase in Nrf2 protein level at 20 uM after 3 hrs by Western blot analysis; assay type: cell-based; conditions: PC-12, filed as activator
T1 sequence (whole entry): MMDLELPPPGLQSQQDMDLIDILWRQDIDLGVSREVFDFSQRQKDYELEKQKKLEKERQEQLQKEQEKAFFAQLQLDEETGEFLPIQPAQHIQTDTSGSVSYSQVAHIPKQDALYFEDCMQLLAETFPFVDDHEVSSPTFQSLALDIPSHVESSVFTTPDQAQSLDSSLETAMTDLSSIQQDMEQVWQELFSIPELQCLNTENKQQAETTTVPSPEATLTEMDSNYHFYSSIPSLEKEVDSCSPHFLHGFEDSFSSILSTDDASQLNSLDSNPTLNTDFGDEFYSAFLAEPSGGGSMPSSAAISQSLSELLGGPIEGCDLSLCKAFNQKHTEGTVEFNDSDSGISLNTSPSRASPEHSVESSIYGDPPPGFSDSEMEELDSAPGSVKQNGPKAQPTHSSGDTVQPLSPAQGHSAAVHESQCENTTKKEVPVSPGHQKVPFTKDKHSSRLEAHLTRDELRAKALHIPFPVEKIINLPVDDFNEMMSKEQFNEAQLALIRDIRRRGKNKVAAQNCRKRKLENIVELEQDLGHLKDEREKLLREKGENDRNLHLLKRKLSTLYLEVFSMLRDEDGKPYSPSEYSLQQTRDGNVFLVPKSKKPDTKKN

[15] = biological target: T1, Nuclear factor erythroid 2-related factor 2 (Rattus norvegicus); experiment: Activation of Nrf2 in rat PC12 cells assessed as increase in NQO1 protein level at 20 uM after 24 hrs by Western blot analysis; assay type: cell-based; conditions: PC-12, filed as activator
[16] = biological target: T1, Nuclear factor erythroid 2-related factor 2 (Rattus norvegicus); experiment: Activation of Nrf2 in rat PC12 cells assessed as increase in TrxR1 protein level after 24 hrs by Western blot analysis; assay type: cell-based; conditions: PC-12, filed as activator, dose 5-20 µM
Procedure, shortened: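 PC12 cells treated with compound for 24 h at rising concentrations; NQO1, HO-1, TrxR1, GCLM, GCLC protein detected by Western blot.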

PC-12 [17] = experiment: Neuroprotective activity against 6-OHDA-induced cell death in rat PC12 cells assessed as cell viability at 20 uM preincubated for 30 mins in presence of brusatol […] and measured after 24 hrs by MTT assay; assay type: functional, cell-based; conditions: time 24.5 hrs

CCN(C)C(=O)N1CCN(C(=O)/C=C/c2ccc(F)cc2)C1=O
viability at 20 µM (PC-12 [1]): 75.4%
Flu intensity (PC-12 [2]): 18168.07
Activity (PC-12 [3]): 86.7%
Activity (PC-12 [4]): 9.7%
Activity (PC-12 [5]): 89.3%
Activity (PC-12 [6]): 20.5%
Activity (PC-12 [7]): 5.3%
Activity (PC-12 [8]): 11.1%
Activity (PC-12 [9]): 5.2%
Activity (PC-12 [10]): 0.8%
Flu intensity (PC-12 [11]): 6730.32
Flu intensity (PC-12 [12]): 4910.91
Flu intensity (PC-12 [13]): 4161.82
Activity [14]: Active
Activity [15]: Active
Activity [16]: Dose-dependent effect
Activity (PC-12 [17]): inactive
